Measured values taken from ChEMBL document CHEMBL4014311, “Discovery of a Hepatitis C Virus NS5B Replicase Palm Site Allosteric Inhibitor (BMS-929075) Advanced to Phase 1 Clinical Studies” (J Med Chem, 2017).

Tests used:
[1] = Cytotoxicity against human HuH7 cells after 3 days by CellTiter-Blue assay; format: cell-based, Huh-7
[2] = Inhibition of HCV genotype 1b NS5B replicase C316N mutant infected in human HuH7 cells assessed as reduction of viral replication after 3 days by luciferase reporter assay; format: cell-based, Hepatitis C virus subtype 1b; conditions: Hepatitis C virus, Huh-7, 72 h
[3] = system: Hepatitis C virus; assay: Antiviral activity against HCV genotype 1b infected in human HuH7 cells after 3 days by luciferase reporter assay; format: functional, cell-based, Hepacivirus hominis; conditions: Hepatitis C virus, genotype 1b, Huh-7, 72 h; read-out: EC50
[4] = system: Hepatitis C virus; assay: Antiviral activity against HCV genotype 1a infected in human HuH7 cells after 3 days by luciferase reporter assay; format: functional, cell-based, Hepacivirus hominis, subtype 1a; conditions: Hepatitis C virus, subtype 1a, Huh-7, 72 h; read-out: EC50
[5] = Half life in human liver microsomes; format: ADME, microsome
[6] = Half life in rat liver microsomes; format: ADME, microsome
[7] = Membrane permeability at pH 7.4 by PAMPA; format: physicochemical; conditions: read-out: permeability
[8] = Drug uptake in Sprague-Dawley rat liver at 6 mg/kg, po via gavage after 6 hrs by LC-MS/MS analysis; format: ADME, organism-based; conditions: read-out: Drug uptake
How it was run: (§1)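 Fasted rats were dosed orally in 90:10 PEG-400/ethanol; 6 h livers came from satellite animals. In the screening variant, n = 2 and plasma was taken to 6 h with livers at the terminal point. Livers were rinsed, blotted, weighed and homogenized in 2 volumes of 80% acetonitrile in HBSS per gram, then centrifuged. Supernatant and plasma were analysed by LC/MS/MS.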

[9] = target: T1, Cytochrome P450 2C8 (Homo sapiens, UniProt P10632); assay: Inhibition of microsomal CYP2C8 (unknown origin); format: ADME
T1 sequence (P10632 whole entry): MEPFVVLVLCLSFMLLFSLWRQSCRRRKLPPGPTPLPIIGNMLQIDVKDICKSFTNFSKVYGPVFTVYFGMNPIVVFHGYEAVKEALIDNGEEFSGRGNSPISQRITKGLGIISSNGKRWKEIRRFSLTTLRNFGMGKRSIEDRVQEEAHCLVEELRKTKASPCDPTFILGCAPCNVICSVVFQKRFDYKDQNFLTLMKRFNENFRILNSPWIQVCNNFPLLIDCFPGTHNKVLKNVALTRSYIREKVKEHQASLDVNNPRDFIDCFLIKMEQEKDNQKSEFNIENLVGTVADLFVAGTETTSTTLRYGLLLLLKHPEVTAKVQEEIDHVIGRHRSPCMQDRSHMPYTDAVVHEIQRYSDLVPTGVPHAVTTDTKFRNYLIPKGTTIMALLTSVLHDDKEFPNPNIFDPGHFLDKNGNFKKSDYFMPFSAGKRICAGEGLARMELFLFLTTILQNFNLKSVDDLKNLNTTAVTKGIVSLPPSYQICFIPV

[10] = target: Cytochrome P450 3A4 (Homo sapiens, UniProt P08684); assay: Inhibition of microsomal CYP3A4 (unknown origin); format: ADME
Cytochrome P450 3A4, sequence (P08684 whole entry): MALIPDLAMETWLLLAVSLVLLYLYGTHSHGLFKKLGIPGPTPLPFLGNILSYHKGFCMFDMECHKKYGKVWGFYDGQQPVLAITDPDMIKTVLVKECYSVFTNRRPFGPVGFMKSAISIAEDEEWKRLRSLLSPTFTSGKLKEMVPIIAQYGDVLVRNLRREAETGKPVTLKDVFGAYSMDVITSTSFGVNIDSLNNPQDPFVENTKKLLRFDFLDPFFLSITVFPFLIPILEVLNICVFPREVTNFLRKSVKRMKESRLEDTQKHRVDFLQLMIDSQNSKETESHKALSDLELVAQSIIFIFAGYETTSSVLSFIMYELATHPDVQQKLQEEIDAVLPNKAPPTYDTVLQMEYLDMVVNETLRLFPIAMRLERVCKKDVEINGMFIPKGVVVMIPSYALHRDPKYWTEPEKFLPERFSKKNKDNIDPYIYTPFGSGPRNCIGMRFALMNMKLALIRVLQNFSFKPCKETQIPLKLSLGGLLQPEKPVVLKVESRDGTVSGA

[11] = Half life in dog liver microsomes; format: ADME, Canis lupus familiaris, microsome
[12] = Half life in monkey liver microsomes; format: ADME, Macaca mulatta, microsome; conditions: rhesus monkey
[13] = target: Voltage-gated inwardly rectifying potassium channel KCNH2 (Homo sapiens, UniProt Q12809); assay: Inhibition of human ERG by thallium flux assay
Voltage-gated inwardly rectifying potassium channel KCNH2, sequence (Q12809 whole entry): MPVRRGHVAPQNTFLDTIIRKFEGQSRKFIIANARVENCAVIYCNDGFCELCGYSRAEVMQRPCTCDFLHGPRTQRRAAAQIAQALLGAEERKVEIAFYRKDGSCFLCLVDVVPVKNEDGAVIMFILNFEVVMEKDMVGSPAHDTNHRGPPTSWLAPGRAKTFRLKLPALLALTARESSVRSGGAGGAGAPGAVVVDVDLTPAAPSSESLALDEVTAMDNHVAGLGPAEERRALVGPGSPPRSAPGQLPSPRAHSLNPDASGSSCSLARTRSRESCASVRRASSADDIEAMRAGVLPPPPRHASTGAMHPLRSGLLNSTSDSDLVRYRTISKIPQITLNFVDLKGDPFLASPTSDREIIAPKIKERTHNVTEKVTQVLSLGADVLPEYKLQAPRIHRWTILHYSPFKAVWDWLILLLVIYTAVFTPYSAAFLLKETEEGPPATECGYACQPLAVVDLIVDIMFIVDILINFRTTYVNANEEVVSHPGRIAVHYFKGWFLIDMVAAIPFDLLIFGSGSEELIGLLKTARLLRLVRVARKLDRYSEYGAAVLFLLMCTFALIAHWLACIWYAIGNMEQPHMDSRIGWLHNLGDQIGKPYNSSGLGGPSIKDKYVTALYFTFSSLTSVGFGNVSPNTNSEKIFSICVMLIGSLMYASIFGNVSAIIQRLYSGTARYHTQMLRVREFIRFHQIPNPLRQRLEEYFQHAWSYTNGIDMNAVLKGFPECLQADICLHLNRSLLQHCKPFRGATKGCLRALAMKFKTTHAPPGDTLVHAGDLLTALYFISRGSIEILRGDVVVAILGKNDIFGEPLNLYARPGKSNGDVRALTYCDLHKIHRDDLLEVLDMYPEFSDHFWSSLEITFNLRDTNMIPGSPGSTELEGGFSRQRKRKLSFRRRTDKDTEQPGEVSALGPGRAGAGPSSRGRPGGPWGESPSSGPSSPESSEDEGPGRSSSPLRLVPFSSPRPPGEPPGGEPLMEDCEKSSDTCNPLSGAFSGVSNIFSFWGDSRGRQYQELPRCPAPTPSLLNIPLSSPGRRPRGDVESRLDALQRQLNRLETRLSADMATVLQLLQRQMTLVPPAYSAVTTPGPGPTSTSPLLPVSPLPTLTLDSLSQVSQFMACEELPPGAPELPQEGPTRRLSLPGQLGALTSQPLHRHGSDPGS

[14] = target: T2, Nuclear receptor subfamily 1 group I member 2 (Homo sapiens, UniProt O75469); assay: Transactivation of PXR (unknown origin); format: ADME
T2 sequence (O75469 whole entry): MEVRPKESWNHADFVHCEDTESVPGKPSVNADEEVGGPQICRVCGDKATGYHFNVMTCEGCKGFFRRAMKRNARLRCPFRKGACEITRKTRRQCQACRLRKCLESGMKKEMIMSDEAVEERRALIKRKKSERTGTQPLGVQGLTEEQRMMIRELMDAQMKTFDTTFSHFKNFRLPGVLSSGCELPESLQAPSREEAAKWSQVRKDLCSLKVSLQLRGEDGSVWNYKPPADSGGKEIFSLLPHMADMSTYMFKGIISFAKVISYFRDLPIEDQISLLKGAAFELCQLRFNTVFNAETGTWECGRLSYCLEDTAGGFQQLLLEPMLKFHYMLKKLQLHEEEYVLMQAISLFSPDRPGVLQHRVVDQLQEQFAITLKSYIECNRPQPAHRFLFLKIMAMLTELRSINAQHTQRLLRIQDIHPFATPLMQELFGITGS

[15] = Lipophilicity, log D of the compound at pH 6.5 by shake flask method; format: physicochemical; conditions: buffer
[16] = target: hERG (Homo sapiens, UniProt Q12809); assay: Inhibition of human ERG at 10 uM by patch clamp assay
hERG, sequence (Q12809 whole entry): as the sequence (Q12809 whole entry) above

[17] = system: Rattus norvegicus; assay: Half life in Sprague-Dawley rat at 2 mg/kg,iv by LC/MS/MS analysis; format: ADME, organism-based; conditions: in vivo
How it was run: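 A 10 min constant-rate jugular vein infusion was given in 90:10 PEG-400/ethanol (v/v), n = 3 rats. Plasma was sampled predose and at 10, 15, 30, 45, 60 min and 2, 4, 6, 8, 24 h, then assayed by LC/MS/MS. Clearance and apparent terminal t1/2 were estimated by noncompartmental analysis.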

[18] = system: Rattus norvegicus; assay: Volume of distribution at steady state in Sprague-Dawley rat at 2 mg/kg, iv by LC/MS/MS analysis; format: ADME, organism-based; conditions: in vivo
How it was run: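 Rats received a 2 mg/kg IV dose in 90:10 PEG-400/ethanol as a 10 min constant-rate jugular infusion. Blood collected predose and at 10, 15, 30, 45, 60 min and 2, 4, 6, 8, 24 h; n = 3. Plasma analyzed by LC/MS/MS. Vss derived by noncompartmental analysis of IV data.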

[19] = Cmax in Sprague-Dawley rat at 6 mg/kg, po administered via gavage by LC/MS/MS analysis; format: ADME, organism-based; design: dose 6 mg/kg, route oral; conditions: in vivo
How it was run: (§2)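 Rats were fasted overnight with free access to water, then dosed by gastric gavage with an […] solution in 90:10 PEG-400/ethanol (v/v), n = 3 per group. EDTA plasma was sampled predose and at 15, 30, 45, 60 min and 2, 4, 6, 8, 24 h, then assayed by LC/MS/MS. Parameters come from noncompartmental analysis: Cmax observed directly, AUC by linear/log trapezoidal summation, F as dose-normalized PO/IV AUC ratio.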

[20] = Tmax in Sprague-Dawley rat at 6 mg/kg, po administered via gavage by LC/MS/MS analysis; format: ADME, organism-based; conditions: in vivo
How it was run: (§3)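 Rats fasted overnight, then dosed by gavage at 6 mg/kg in 90:10 PEG-400/ethanol (v/v). Plasma sampled serially from cannula into EDTA tubes predose and at 15, 30, 45, 60 min and 2, 4, 6, 8, 24 h; n = 3. Livers removed at 6 h (satellite animals) and 24 h, homogenized in 80% acetonitrile/HBSS, assayed by LC/MS/MS. Tmax taken directly from observed data.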

[21] = AUC in Sprague-Dawley rat at 6 mg/kg, po administered via gavage by LC/MS/MS analysis; format: ADME, organism-based; conditions: in vivo; how it was run: as §2
[22] = Drug uptake in Sprague-Dawley rat liver at 6 mg/kg, po administered via gavage after 24 hrs by LC/MS/MS analysis; format: ADME, organism-based; conditions: read-out: Drug uptake; how it was run: as §1
[23] = Ratio of drug uptake in Sprague-Dawley rat liver to plasma at 6 mg/kg, po administered via gavage after 24 hrs by LC/MS/MS analysis; format: ADME, organism-based; how it was run: as §3
[24] = Oral bioavailability in Sprague-Dawley rat at 6 mg/kg by LC/MS/MS analysis; format: ADME, organism-based; conditions: in vivo; how it was run: as §2
[25] = system: Hepatitis C virus; assay: Ratio of EC50 for HCV genotype 1b infected in human HuH7 cells in presence of 40% human serum to EC50 for HCV genotype-1b infected in human HuH7 cells; format: functional, Hepacivirus hominis
[26] = system: Hepatitis C virus; assay: Ratio of EC50 for HCV genotype 1a infected in human HuH7 cells in presence of 40% human serum to EC50 for HCV genotype 1a infected in human HuH7 cells; format: functional, Hepacivirus hominis, subtype 1a
[27] = Inhibition of HCV genotype 1b NS5B replicase expressed in Escherichia coli BL21(DE3) using polyA/biotinylated oligo(dT12) as template/primer in presence of [3H]UTP after 60 mins by SPA assay; design: species or system Hepatitis C virus subtype 1b
[28] = Ratio of IC50 for HCV genotype 1b […] replicase to EC50 for HCV genotype 1b infected in human HuH7 cells; design: species or system Hepatitis C virus subtype 1b
[29] = Metabolic stability in human liver microsomes assessed as parent compound remaining after 10 mins; format: ADME, microsome; conditions: read-out: Stability
[30] = Metabolic stability in rat liver microsomes assessed as parent compound remaining after 10 mins; format: ADME, microsome; conditions: read-out: Stability
[31] = Drug uptake in Sprague-Dawley rat plasma at 6 mg/kg, po via gavage after 6 hrs by LC-MS/MS analysis; format: ADME, organism-based; how it was run: as §1
[32] = Clearance in Sprague-Dawley rat at 6 mg/kg, po via gavage by LC-MS/MS analysis; format: ADME, organism-based; conditions: in vivo

CNC(=O)c1c(-c2ccc(F)cc2)oc2ccc(-c3cc(C(=O)NC4(c5ncccn5)CC4)ccc3C)cc12
CC50 at 72 h [1]: 20 µM
EC50 [2]: 0.051 µM
EC50 [3]: 0.001 µM
EC50 [4]: 0.0023 µM
half-life [5]: > 2 h
half-life [6]: 1.43 h
Papp [7]: 76.9 ×10⁻⁶ cm/s
concentration at 6 h [8]: 8.7 µM
IC50 [9]: 3.9 µM
IC50 [10]: 11.4 µM
half-life [11]: 0.767 h
half-life [12]: 0.85 h
IC50 [13]: 4.8 µM
EC50 [14]: > 50 µM
logD [15]: 4.76
inhibition at 10 µM [16]: 96%
t1/2 [17]: 5.3 h
Vdss [18]: 6.1 L/kg
Cmax [19]: 6.7 µM
Tmax [20]: 4.7 h
AUC [21]: 48.7 µM·h
concentration at 24 h [22]: 0.614 µM
Kp at 24 h [23]: 2.4
bioavailability [24]: > 100%
Ratio EC50 [25]: 4
Ratio EC50 [26]: 4

CNC(=O)c1cccc(-c2ccc3oc(-c4ccc(F)cc4)c(C(=O)NC)c3c2)c1
IC50 [27]: 2.2 µM
EC50 [3]: 0.59 µM
Ratio IC50/EC50 [28]: 2

CNC(=O)c1c(-c2ccc(F)cc2)oc2ccc(-c3cc(C(=O)NC4(c5ccccn5)CC4)ccc3C)cc12
EC50 [2]: 0.055 µM
EC50 [3]: 0.0019 µM
EC50 [4]: 0.0028 µM
remaining at 10 min [29]: 89%
remaining at 10 min [30]: 82%
half-life [5]: 1.8 h
half-life [6]: 1.02 h
Papp [7]: 99.9 ×10⁻⁶ cm/s
concentration at 6 h [31]: 1.64 µM
concentration at 6 h [8]: 15.7 µM
CL/F [32]: 14 mL/min/kg
IC50 [9]: 1 µM
IC50 [10]: 4.1 µM
half-life [11]: 0.233 h
half-life [12]: 0.333 h
EC50 [14]: 1.6 µM
logD [15]: 5.42
